ABHD5-PLIN5 inh – inhibitors of human ABHD5-perilipin-5 interaction; Split G. princeps luciferase complementation, luminescence, 4 h; inhibition, % at 4 µM; Q00G26+Q8WTS1; actives 0.78% (n = 360,000);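 active = inhibition above the mean inhibition across every tested compound plus 3 SD, cut at about 22% in these data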;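 note: 0% = DMSO only wells and the 100% control is not disclosed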
HKDC1 inh – blocks human hexokinase HKDC1 activity | Q2TB90 | actives 0.16% (n = 340,000) | recombinant HKDC1, G6PDH/diaphorase resazurin coupled fluorescence | inhibition, % at 20 µM;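 active = inhibition above about 35% when tested at 20 µM, limit read from the data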;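 note: plate controls were DMSO wells with enzyme for no effect and DMSO wells lacking enzyme for full effect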
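Assay system: recombinant HKDC1 hexokinase; detection: coupled resazurin fluorescence, excitation 525 nm, emission 613 nm; benchmarks: DMSO-plus-enzyme-mix negative control, buffer-substituted positive control; compound dosing: single 20 µM dose; schedule: 90 min at room temperature in dark; also added: glucose plus 1 mM ATP as hexokinase substrates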
PfG6PD inh – PfG6PD (Plasmodium falciparum) enzyme inhibition. inhibition, % at 20 µM. AID 504690. PfGluPho enzyme, NADPH resazurin-diaphorase fluorescence. actives 0.78% (n = 350,000);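 active = inhibition reaching at least a set limit at 20 µM in the primary screen, cut at about 59% in these data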;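 note: 0% = DMSO wells with substrate and 100% = DMSO wells lacking glucose-6-phosphate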
Exocytosis inh – lytic granule exocytosis inhibition; AID 651702; TALL-104 LAMP-1 surface exposure, flow cytometry; cells stimulated with thapsigargin and PMA; inhibition, % at 10 µM; actives 0.66% (n = 360,000);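 active = inhibition above about 55%, limit read from the data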
ABHD5-PLIN5 conf – ABHD5-PLIN5 interaction inhibition, confirmed. shares compounds with ABHD5-PLIN5 inh. biochemical ABHD5-PLIN5 interaction, luminescence. inhibition, % at 4 µM. actives 67% (n = 2,200); in the data active = inhibition above about 23%;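 note: 0% = DMSO vehicle wells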
HNF4 split-luc – active in HNF4 split-luciferase counter-screen for ABHD5-PLIN5 inhibitors; shares compounds with ABHD5-PLIN5 inh; HNF4 dimerization, luminescence, biochemical; inhibition, % at 4 µM; actives 77% (n = 2,200);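 active = mean inhibition across replicate wells exceeding the computed hit threshold, cut at about 13% in these data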;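 note: light from luciferase halves that rejoin when HNF4 fusion proteins dimerize; 0% = DMSO only wells and the 100% control is not given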
Target sequence (P41235 whole entry, looked up, the tested form may be a part): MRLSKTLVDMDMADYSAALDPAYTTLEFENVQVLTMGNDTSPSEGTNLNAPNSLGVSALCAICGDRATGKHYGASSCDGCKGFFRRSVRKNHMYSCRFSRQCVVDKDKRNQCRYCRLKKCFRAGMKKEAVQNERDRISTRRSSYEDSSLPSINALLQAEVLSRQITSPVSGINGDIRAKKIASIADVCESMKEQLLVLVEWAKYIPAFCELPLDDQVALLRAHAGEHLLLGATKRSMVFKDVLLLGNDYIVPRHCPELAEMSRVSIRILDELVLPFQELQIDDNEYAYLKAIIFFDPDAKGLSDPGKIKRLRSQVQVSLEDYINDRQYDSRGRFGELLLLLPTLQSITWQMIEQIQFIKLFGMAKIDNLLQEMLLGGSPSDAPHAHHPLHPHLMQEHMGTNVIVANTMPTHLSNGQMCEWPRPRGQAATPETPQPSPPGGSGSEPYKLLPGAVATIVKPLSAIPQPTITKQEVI
Numbers without * were called inactive; ! = not active in a repeat. A selection: hits, their analogues and other compounds. The true share with any hit is near 2.2%.

COc1ccc(S(=O)(=O)Nc2cccc3c2O[C@H](CN(C)S(=O)(=O)c2ccccc2)[C@@H](C)CN([C@H](C)CO)C3=O)cc1 was read as ABHD5-PLIN5 inh -0.8, HKDC1 inh -5.0, PfG6PD inh 2.6 and Exocytosis inh -2.8.
`Cc1cc(C)c(NC(=O)CN2CCN3CCCC3C2)c(C)c1` (stereo not given) gave ABHD5-PLIN5 inh 31.5*!, HKDC1 inh 0.5, PfG6PD inh -6.8, Exocytosis inh -11.5, ABHD5-PLIN5 conf 33.2* and HNF4 split-luc 1.4.
For Nc1ccc(S(=O)C(F)(F)F)cc1 (stereo not given) the results were ABHD5-PLIN5 inh 2.5, HKDC1 inh -11.0, PfG6PD inh -2.8 and Exocytosis inh -0.2.
CC1CCCN(S(=O)(=O)c2ccc(NC(=O)C3CCN(C(=O)c4ccco4)CC3)cc2)C1 (stereo not given) was read as ABHD5-PLIN5 inh 24.1*, HKDC1 inh -0.3, PfG6PD inh -1.6, Exocytosis inh 0.7, ABHD5-PLIN5 conf 4.3 and HNF4 split-luc 0.4.
`CCC(=O)Nc1cccc(C(=O)/C=C/c2cccs2)c1` gave ABHD5-PLIN5 inh 32.8*, HKDC1 inh 5.3, PfG6PD inh -1.2, Exocytosis inh -10.9, ABHD5-PLIN5 conf 48.9* and HNF4 split-luc 37.3*.
Cc1ccc(N/C(=C\C(=O)c2ccccc2)C(=O)O)cc1 was read as ABHD5-PLIN5 inh 92.8*, HKDC1 inh -3.6, PfG6PD inh -5.6, Exocytosis inh 1.9, ABHD5-PLIN5 conf -0.1 and HNF4 split-luc 5.7.
C[N+](C)(C)CCC(=O)N1C/C(=C/c2ccccc2)C(=O)/C(=C\c2ccccc2)C1 was read as ABHD5-PLIN5 inh 92.2*, HKDC1 inh 15.2, PfG6PD inh 37.8, Exocytosis inh -4.3, ABHD5-PLIN5 conf 100.5* and HNF4 split-luc 100.5*.
Screening O=C(Nc1ccc(Cl)cc1)/C(=C/c1cccc(O)c1)c1nc2ccccc2s1 returned ABHD5-PLIN5 inh 29.5*, HKDC1 inh 2.8, PfG6PD inh 3.6, Exocytosis inh 10.3, ABHD5-PLIN5 conf 85.6* and HNF4 split-luc 61.0*.
For CCOC(=O)c1sc(=S)n(C)c1NC(=O)c1cccc(Br)c1 the results were ABHD5-PLIN5 inh -0.8, HKDC1 inh -5.3, PfG6PD inh 41.6 and Exocytosis inh 6.1.
COc1c(CC=C(C)C)cc(C2CC(=O)c3c(O)cc(O)cc3O2)cc1CC=C(C)C (stereo not given) was read as ABHD5-PLIN5 inh -27.3, HKDC1 inh 5.9, PfG6PD inh 17.5 and Exocytosis inh 41.7.
`CN(C)CCOCCOc1ccc(Cl)cc1C(C)(C)C` gave ABHD5-PLIN5 inh 23.1*, HKDC1 inh 2.8, PfG6PD inh 11.5, Exocytosis inh 8.8, ABHD5-PLIN5 conf 9.8 and HNF4 split-luc 1.4.
For Cc1cccc(NC(=S)N(CCCN2CCOCC2)Cc2cn(C)c3ccccc23)c1 the results were ABHD5-PLIN5 inh 23.3*, HKDC1 inh -2.1, PfG6PD inh -5.9, Exocytosis inh 3.3, ABHD5-PLIN5 conf 1.4 and HNF4 split-luc -1.7.
For CCOc1ccc(C(=O)CC(NCc2cccs2)C(=O)O)cc1 (stereo not given) the results were ABHD5-PLIN5 inh 56.7*, HKDC1 inh 9.8, PfG6PD inh -26.4, Exocytosis inh 7.1, ABHD5-PLIN5 conf 90.7* and HNF4 split-luc 110.4*.
For Nc1ccc(/C=C/C(=O)c2ccco2)cc1 the results were ABHD5-PLIN5 inh 11.3, HKDC1 inh -2.0, PfG6PD inh 10.2 and Exocytosis inh 10.5.
Screening COc1ccccc1N(C(=O)c1snc(C(N)=O)c1N)C(C(=O)NCc1ccccc1)c1ccc(O)cc1 (stereo not given) returned ABHD5-PLIN5 inh 0.2, HKDC1 inh -0.9, PfG6PD inh 10.9 and Exocytosis inh 50.0.
O=C(Cn1cc(COc2c(F)c(F)cc(F)c2F)nn1)c1ccc(O)cc1 was read as ABHD5-PLIN5 inh 30.9*, HKDC1 inh 23.9, PfG6PD inh 8.3, Exocytosis inh 1.4, ABHD5-PLIN5 conf 45.1* and HNF4 split-luc 34.6*.
CCC1(C)N=C(c2ccc3c(c2)OCO3)CC(c2ccccc2O)N1 (stereo not given) was read as ABHD5-PLIN5 inh 49.7*, HKDC1 inh 5.6, PfG6PD inh 24.9, Exocytosis inh 4.1, ABHD5-PLIN5 conf 91.3* and HNF4 split-luc 65.0*.
`O=C(/C=C/Sc1ccccc1)c1ccc(Cl)cc1` gave ABHD5-PLIN5 inh 38.2*, HKDC1 inh 19.6, PfG6PD inh 12.5, Exocytosis inh 0.0, ABHD5-PLIN5 conf 69.9* and HNF4 split-luc 46.6*.
Screening COc1ccc(S(=O)(=O)NCCC(=O)Nc2ccc(C)cc2)cc1 returned ABHD5-PLIN5 inh -2.0, HKDC1 inh -4.7, PfG6PD inh 6.3 and Exocytosis inh -5.5.
Screening CCOC(=O)[C@@H]1[C@H]2COc3ccc(Br)cc3[C@@H]2N2C(=O)N(c3ccc(Cl)cc3)C(=O)[C@]12C returned ABHD5-PLIN5 inh -6.8, HKDC1 inh 1.7, PfG6PD inh 16.0 and Exocytosis inh -6.0.
For Cc1ccc(S(=O)(=O)/N=C/c2ccco2)cc1 the results were ABHD5-PLIN5 inh 91.7*, HKDC1 inh -2.7, PfG6PD inh 14.0, Exocytosis inh 1.8, ABHD5-PLIN5 conf 5.9 and HNF4 split-luc 8.4.
For CC1(C)CC(=O)C(CC(=O)Nc2ccc(S(N)(=O)=O)cc2)=C(O)C1 the results were ABHD5-PLIN5 inh 5.2, HKDC1 inh -10.3, PfG6PD inh 7.9 and Exocytosis inh 1.3.
For Cc1ccc(S(=O)(=O)CCNC(=O)Cc2ccccc2)cc1 the results were ABHD5-PLIN5 inh -5.8, HKDC1 inh 2.2, PfG6PD inh -3.1 and Exocytosis inh -2.8.
`COCCn1c(N)c(C(=O)NCC2CCCO2)c2nc3ccccc3nc21` (stereo not given) gave ABHD5-PLIN5 inh -17.3, HKDC1 inh 16.8, PfG6PD inh 30.2 and Exocytosis inh -0.1.
Screening Cc1cc(/C=C2\SC(=Nc3ccccc3)NC2=O)c(C)n1-c1ccc(S(N)(=O)=O)cc1 returned ABHD5-PLIN5 inh 28.5*, HKDC1 inh 0.0, PfG6PD inh 14.9, Exocytosis inh -0.7, ABHD5-PLIN5 conf 6.8 and HNF4 split-luc 7.0.
For CCN(CC)CCOc1ccc(Br)cc1 the results were ABHD5-PLIN5 inh 5.4, HKDC1 inh -10.1, PfG6PD inh -7.9 and Exocytosis inh -6.7.
N#Cc1ccc(-c2ccc(OCC(=O)NCCCN3CCCC3=O)cc2)cc1 was read as ABHD5-PLIN5 inh -9.9, HKDC1 inh -3.2, PfG6PD inh 11.5 and Exocytosis inh -0.3.
`CCCn1c(SCC(=O)NC2CCCC2)nnc1-c1cccnc1` gave ABHD5-PLIN5 inh -5.9, HKDC1 inh -2.7, PfG6PD inh 8.7 and Exocytosis inh -12.9.
For Cc1ccc(-c2nc(CS(=O)CC(=O)NCCN3CCCC3)c(C)o2)cc1 (stereo not given) the results were ABHD5-PLIN5 inh 2.9, HKDC1 inh 0.2, PfG6PD inh 6.5 and Exocytosis inh 8.1.
`CN(C)CCC(=O)N1C/C(=C/c2ccccc2)C(=O)/C(=C\c2ccccc2)C1` gave ABHD5-PLIN5 inh 95.5*, HKDC1 inh 12.3, PfG6PD inh 26.9, Exocytosis inh 67.8*, ABHD5-PLIN5 conf 102.6* and HNF4 split-luc 106.4*.
`COc1ccc(C(=O)Nc2c(Cl)cc(Cl)cc2C(=O)N2CCOCC2)cc1` gave ABHD5-PLIN5 inh 0.6, HKDC1 inh -2.3, PfG6PD inh 2.2 and Exocytosis inh 25.6.
For CCN(C(=O)C(C)OC(=O)c1nn(-c2ccccc2C(F)(F)F)cc1O)c1ccccc1 (stereo not given) the results were ABHD5-PLIN5 inh -4.9, HKDC1 inh -7.4, PfG6PD inh 7.2 and Exocytosis inh -1.6.
COc1cccc(C2=NNC(=NCc3ccccc3)SC2)c1 was read as ABHD5-PLIN5 inh -7.4, HKDC1 inh -13.9, PfG6PD inh 19.4 and Exocytosis inh -2.1.

Screens from PubChem.
